Data as given in paper PMC3764597 (Carbohydrate research, 2013).
“And” between values parts separate entries of the source, which are not always exact repeats. Identical values can stand only once. “Also recorded” adds a separate entry of the source. Like-named read-outs stand apart in the source and are kept apart here.

Columns and labels:
[1] = cited from earlier work; for collapse pressure: room temperature; for "lift-off" temperature: linear alkanoic acids
[2] = Differential scanning calorimetry; assay type: physicochemical; conditions: DSC; for Transition temperature: 25 to 200 °C, 2.5 °C/min; for Enthalpy: phase transition, from integration of the thermograms
Procedure, shortened: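 Dry surfactant (1.0–1.5 mg) sealed in hermetic aluminum pans against an empty sealed-pan reference. Instrument calibrated with indium for temperature and enthalpy. Scanned 25–200 °C at 2.5 °C/min. Transition enthalpies obtained by integrating the thermograms.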

[3] = MTS cytotoxicity assay in HaCaT cells; assay type: cell-based, human; conditions: human, HaCaT cells (spontaneously immortalized keratinocytes)
Procedure, shortened: (§1)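 Cells kept in DMEM with 10% heat-inactivated newborn calf serum plus penicillin/streptomycin/amphotericin B at 37 °C, 5% CO₂. Seeded 5,000 per well. Compound in DMSO added at 1–1000 μM for 18 h, then MTS for 2 h. A490 read with A650 reference, medium+MTS background subtracted. Viability given as % of DMSO-treated cells, triplicates. CC₅₀ by linear regression of the two points bracketing 50%.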

[4] = tested on: HaCaT, Hs27 and Jurkat cells; experiment: MTS cytotoxicity assay, statements summarised over the cell lines; assay type: cell-based; conditions: for toxicity (MTS assay), in words: all three cell lines (HaCaT, Hs27, Jurkat), concentrations 1 to 1000 μM
[5] = MTS cytotoxicity assay in Jurkat cells; assay type: cell-based, human; conditions: human, Jurkat cells (acute leukemia T lymphocytes)
Procedure, shortened: (§2)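 Jurkat cells kept in RPMI with 10% heat-inactivated FBS plus antibiotics at 37 °C, 5% CO₂. Seeded 25,000 per well. Compound in DMSO at 1–1000 μM for 16 h, then MTS for 4 h. A490 read with A650 reference, background-corrected. Viability normalized to DMSO controls, triplicates. CC₅₀ from regression line through the two viabilities nearest 50%.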

[6] = MTS cytotoxicity assay in Hs27 cells; assay type: cell-based, human; conditions: human, Hs27 cells (foreskin fibroblasts)
Procedure, shortened: as §1

Jurkat cells = experiment: Apoptosis/necrosis assay, annexin V-FITC staining and flow cytometry; assay type: cell-based; conditions: 20 h incubation, compounds added at their CC50
[7] = Langmuir monolayer compression isotherms at the air-water interface; assay type: physicochemical; conditions: for formation of stable monolayers at the air-water interface: 14 °C, 150 mM NaCl / 1.5 mM CaCl2 subphase; for "lift-off" temperature: πtrans versus temperature extrapolated to zero surface pressure
Procedure, shortened: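 Subphase was 150 mM NaCl plus 1.5 mM CaCl₂ in purified water (pH 7.0), held at set temperatures by circulating bath, with impurities vacuumed off. Spread 50 μL of 1.662 mM surfactant in dichloromethane:methanol 9:1, let solvent evaporate, then compressed symmetrically at 10 mm/min (7.5 cm²/min). Wilhelmy platinum plate. Limiting area by extrapolating linear condensed region to zero pressure. Three independent runs.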

[8] = tested on: Spontaneously immortalized human keratinocytes (HaCaT); experiment: MTS cytotoxicity assay in HaCaT cells; assay type: cell-based; conditions: HaCaT cells, 18 h treatment then 2 h MTS, 1 to 1000 μM
Procedure, shortened: as §1

[9] = tested on: Jurkat human T-cell lymphoblastic leukemia cells; experiment: MTS cytotoxicity assay in Jurkat cells; assay type: cell-based; conditions: Jurkat cells, 16 h treatment then 4 h MTS, 1 to 1000 μM
Procedure, shortened: as §2

human Hs27 fibroblasts [10] = experiment: MTS cytotoxicity assay in Hs27 cells; assay type: cell-based; conditions: Hs27 cells, 18 h treatment then 2 h MTS, 1 to 1000 μM
Procedure, shortened: as §1

[11] = tested on: Spontaneously immortalized human keratinocytes (HaCaT); conditions: HaCaT cells, value of the previous study; cited from earlier work
[12] = tested on: Jurkat human T-cell lymphoblastic leukemia cells; conditions: value of the previous study; cited from earlier work
human Hs27 fibroblasts [13] = conditions: Hs27 cells, value of the previous study; cited from earlier work
[14] = insoluble monolayers at the air-water interface

Compound: 6-O-stearoyl galactopyranoside
- limiting molecular area [1, 14]: 32 Å^2
- collapse pressure [1]: 66 mN/m

Compound: 6-O-stearoyl glucopyranoside
- limiting molecular area [1, 14]: 44 Å^2
- collapse pressure [1]: 43 mN/m

Compound: CCCCCCn1cc(CO[C@@H]2OC[C@@H](O)[C@H](O)[C@H]2O)nn1 [Compound 5a, (1-Hexyl-1H-1,2,3-triazol-4-yl)methyl β-D-xylopyranoside]
- Transition temperature [2]: 120.1 ± 0.8 °C
- Enthalpy [2]: 6.45 ± 0.96 kcal/mol
- CC50 at 18 h [3]: > 1000 µM
- toxicity (MTS assay), in words [4]: not toxic
- CC50 at 16 h [5]: > 1000 µM
- CC50 at 18 h [6]: > 1000 µM

Compound: CCCCCCCCn1cc(CO[C@@H]2OC[C@@H](O)[C@H](O)[C@H]2O)nn1 [Compound 5b, (1-Octyl-1H-1,2,3-triazol-4-yl)methyl β-D-xylopyranoside]
- Transition temperature [2]: 126.9 ± 0.8 °C
- Enthalpy [2]: 7.41 ± 1.2 kcal/mol
- CC50 at 18 h [3]: 890 ± 50 µM
- CC50 at 16 h [5]: 580 ± 60 µM
- CC50 at 18 h [6]: 694 ± 3 µM
- mode of cell death (viable, apoptotic, necrotic cells) (Jurkat cells): comparable with the positive controls for apoptosis

Compound: CCCCCCCCCCn1cc(CO[C@@H]2OC[C@@H](O)[C@H](O)[C@H]2O)nn1 [Compound 5c, (1-Decyl-1H-1,2,3-triazol-4-yl)methyl β-D-xylopyranoside]
- Transition temperature [2]: 133.6 ± 0.1 °C
- Enthalpy [2]: 9.32 ± 0.48 kcal/mol
- CC50 at 18 h [3]: 120 ± 30 µM
- fold more toxic than 5b ([4]; in both Jurkat and HaCaT cells, from CC50 values): approximately 8 fold
- CC50 at 16 h [5]: 77 ± 9 µM
- CC50 at 18 h [6]: 180 ± 50 µM

Compound: CCCCCCCCCCCCn1cc(CO[C@@H]2OC[C@@H](O)[C@H](O)[C@H]2O)nn1 [Compound 5d, (1-Dodecyl-1H-1,2,3-triazol-4-yl)methyl β-D-xylopyranoside]
- Transition temperature [2]: 130.1 ± 0.2 °C
- Enthalpy [2]: 8.13 ± 0.48 kcal/mol
- CC50 at 18 h [3]: > 1000 µM
- CC50 at 16 h [5]: 26 ± 3 µM
- CC50 at 18 h [6]: > 1000 µM

Compound: CCCCCCCCCCCCCCn1cc(CO[C@@H]2OC[C@@H](O)[C@H](O)[C@H]2O)nn1 [Compound 5e, (1-Tetradecyl-1H-1,2,3-triazol-4-yl)methyl β-D-xylopyranoside]
- Transition temperature [2]: 134.7 ± 0.4 °C
- Enthalpy [2]: 9.8 ± 0.24 kcal/mol
- CC50 at 18 h [3]: > 1000 µM
- toxicity (MTS assay), in words [4]: not toxic
- CC50 at 16 h [5]: > 1000 µM
- CC50 at 18 h [6]: > 1000 µM
- formation of stable monolayers at the air-water interface [7]: formed stable monolayers
- Atrans: mean molecular area at phase transition ([7]; subphase 14 °C): 68 Å^2/molecule and 68.5 ± 0.9 Å^2/molecule
- π max: maximum surface pressure (collapse pressure) ([7]; subphase 14 °C): 64.1 ± 0.5 mN/m
- π trans: surface pressure at phase transition ([7]; subphase 14 °C): 5.6 mN/m and 5.6 ± 0.2 mN/m
- Atrans: mean molecular area at phase transition ([7]; subphase 17 °C): 53.6 ± 0.9 Å^2/molecule
- π max: maximum surface pressure (collapse pressure) ([7]; subphase 17 °C): 62.4 ± 1.4 mN/m
- π trans: surface pressure at phase transition ([7]; subphase 17 °C): 11.3 ± 0.2 mN/m
- Atrans: mean molecular area at phase transition ([7]; subphase 22 °C): 47.5 ± 0.2 Å^2/molecule
- π max: maximum surface pressure (collapse pressure) ([7]; subphase 22 °C): 59.4 ± 0.6 mN/m
- π trans: surface pressure at phase transition ([7]; subphase 22 °C): 15.0 ± 0.1 mN/m
- Atrans: mean molecular area at phase transition ([7]; subphase 26 °C): 42.1 ± 0.7 Å^2/molecule
- π max: maximum surface pressure (collapse pressure) ([7]; subphase 26 °C): 53.0 ± 2.0 mN/m
- π trans: surface pressure at phase transition ([7]; subphase 26 °C): 20.9 ± 0.2 mN/m
- Atrans: mean molecular area at phase transition ([7]; subphase 30 °C): 38 Å^2/molecule and 38.0 ± 1.2 Å^2/molecule
- π max: maximum surface pressure (collapse pressure) ([7]; subphase 30 °C): 47.0 ± 3.0 mN/m
- π trans: surface pressure at phase transition ([7]; subphase 30 °C): 26 mN/m and 27.0 ± 0.5 mN/m
- "lift-off" temperature [7]: 9.2 °C

Compound: CCCCCCCCCCCCCCCCn1cc(CO[C@@H]2OC[C@@H](O)[C@H](O)[C@H]2O)nn1 [Compound 5f, (1-Hexadecyl-1H-1,2,3-triazol-4-yl)methyl β-D-xylopyranoside]
- Transition temperature [2]: 134.9 ± 0.1 °C
- Enthalpy [2]: 10.5 ± 0.48 kcal/mol
- CC50 at 18 h [3]: > 1000 µM
- toxicity (MTS assay), in words [4]: not toxic
- CC50 at 16 h [5]: > 1000 µM
- CC50 at 18 h [6]: > 1000 µM
- formation of stable monolayers at the air-water interface [7]: formed stable monolayers
- Atrans: mean molecular area at phase transition ([7]; subphase 22 °C): 84.0 ± 2.0 Å^2/molecule
- π max: maximum surface pressure (collapse pressure) ([7]; subphase 22 °C): 64.0 ± 3.0 mN/m
- π trans: surface pressure at phase transition ([7]; subphase 22 °C): 1.6 ± 0.2 mN/m
- Atrans: mean molecular area at phase transition ([7]; subphase 26 °C): 70.0 ± 2.0 Å^2/molecule
- π max: maximum surface pressure (collapse pressure) ([7]; subphase 26 °C): 58.6 ± 0.8 mN/m
- π trans: surface pressure at phase transition ([7]; subphase 26 °C): 6.8 ± 0.1 mN/m
- Atrans: mean molecular area at phase transition ([7]; subphase 30 °C): 65.0 ± 2.0 Å^2/molecule
- π max: maximum surface pressure (collapse pressure) ([7]; subphase 30 °C): 53.6 ± 1.0 mN/m
- π trans: surface pressure at phase transition ([7]; subphase 30 °C): 9.9 ± 0.1 mN/m
- Atrans: mean molecular area at phase transition ([7]; subphase 33 °C): 61.0 ± 2.0 Å^2/molecule
- π max: maximum surface pressure (collapse pressure) ([7]; subphase 33 °C): 51.6 ± 0.4 mN/m
- π trans: surface pressure at phase transition ([7]; subphase 33 °C): 11.6 ± 0.3 mN/m
- Atrans: mean molecular area at phase transition ([7]; subphase 37 °C): 51 Å^2/molecule and 51.2 ± 0.9 Å^2/molecule
- π max: maximum surface pressure (collapse pressure) ([7]; subphase 37 °C): 48.0 ± 2.0 mN/m
- π trans: surface pressure at phase transition ([7]; subphase 37 °C): 18 mN/m and 18.4 ± 0.4 mN/m
- "lift-off" temperature [7]: 20.2 °C

Compound: O[C@@H]1[C@@H](O)[C@H](OCc2cn(CCC(F)(F)C(F)(F)C(F)(F)C(F)(F)C(F)(F)C(F)(F)F)nn2)OC[C@H]1O [Compound 5g, (1-(3,3,4,4,5,5,6,6,7,7,8,8,8-Tridecafluorooctyl)-1H-1,2,3-triazol-4-yl)methyl β-D-xylopyranoside]
- Transition temperature [2]: 158 °C and 158.8 ± 0.2 °C
- Enthalpy [2]: 10.8 ± 0.24 kcal/mol
- CC50 at 18 h [3]: > 1000 µM
- toxicity (MTS assay), in words [4]: not toxic; also recorded: no measurable inhibition of cell viability
- CC50 at 16 h [5]: > 1000 µM
- CC50 at 18 h [6]: > 1000 µM

Compound: CCCCCCCCCCCCCCCC(=O)O [hexadecanoic acid]
- "lift-off" temperature [1]: ~26 °C

Compound: CCCCCCCCCCCCCC(=O)O [tetradecanoic acid]
- "lift-off" temperature [1]: approximately 7 °C

Compound: CCCCCCCCS[C@@H]1O[C@H](CO)[C@@H](O)[C@H](O)[C@H]1O [β-OTG, β-octyl thioglucopyranoside, reference compound]
- CC50 [8]: 490 ± 60 µM
- CC50 [9]: 310 ± 40 µM
- CC50 (human Hs27 fibroblasts [10]): 380 ± 30 µM

Compound: CCCCCCCCO[C@@H]1OC[C@@H](O)[C@H](O)[C@H]1O [β-OXP, β-octyl xylopyranoside]
- CC50 [11]: 850 ± 30 µM
- CC50 [12]: 460 ± 13 µM
- CC50 (human Hs27 fibroblasts [13]): 760 ± 50 µM

Compound: n-nonyl glucosamine
- limiting molecular area ([1]; 25 °C): 46 Å^2/molecule

Compound: n-octyl glucosamine
- limiting molecular area ([1]; 25 °C): 48 Å^2/molecule
